Reference: ChEMBL document CHEMBL3244179, “Potential inhibitors of S-adenosylmethionine-dependent methyltransferases. 7. Role of the ribosyl moiety in enzymatic binding of S-adenosyl-L-homocysteine and S-adenosyl-L-methionine” (J Med Chem, 1978)

Experiments:
[1] = Retardation factor, Rf of the compound on silica gel GF containing EtOH-HOAc-H2O (20:2:2)/0.1 M phosphate buffer at 7.4 by chromatography; assay type: physicochemical; details: pH 7.4
Outline: (§1)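 TLC plates carried a 250 μm silica gel GF layer. Spots were located visually under UV light, and with ninhydrin for amine-containing compounds.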

[2] = target: T1, Phenylethanolamine N-methyltransferase (Bos taurus) (UniProt P10938); assay: Inhibition of bovine adrenal medulla PNMT at 0.2 mM by radiochemical technique
T1 sequence (whole entry): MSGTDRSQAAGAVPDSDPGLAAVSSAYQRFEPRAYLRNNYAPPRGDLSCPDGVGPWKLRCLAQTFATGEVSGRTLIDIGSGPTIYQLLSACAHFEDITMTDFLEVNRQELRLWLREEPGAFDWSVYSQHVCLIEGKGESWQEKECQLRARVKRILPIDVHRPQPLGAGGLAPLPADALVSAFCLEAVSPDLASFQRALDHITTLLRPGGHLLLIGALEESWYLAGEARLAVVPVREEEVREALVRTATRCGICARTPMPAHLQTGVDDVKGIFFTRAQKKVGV
Outline: (§2)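 Bovine adrenal medulla PNMT, purified by a published method, was tested with inhibitor at 0.2 or 2.0 mM, SAM-14CH3 (0.05 μCi, 1.0 mM final) and DL-β-phenylethanolamine (1.0 mM final) in buffer. Incubation was at 37 °C. Activity was measured radiochemically by extracting the labeled product.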

[3] = target: T2, Catechol O-methyltransferase (Rattus norvegicus) (UniProt P22734); assay: Inhibition of Sprague-Dawley rat liver COMT at 0.2 mM by radiochemical technique
T2 sequence (whole entry): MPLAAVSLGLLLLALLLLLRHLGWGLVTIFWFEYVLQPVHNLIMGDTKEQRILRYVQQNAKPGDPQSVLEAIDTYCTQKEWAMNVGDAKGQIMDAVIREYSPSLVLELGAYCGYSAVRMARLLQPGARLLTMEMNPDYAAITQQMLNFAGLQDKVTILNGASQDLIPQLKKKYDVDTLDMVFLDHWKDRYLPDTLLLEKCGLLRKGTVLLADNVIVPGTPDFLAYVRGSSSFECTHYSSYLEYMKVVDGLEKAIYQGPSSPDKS
Outline: (§3)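 Rat liver COMT, purified by a published method, was tested with inhibitor at 0.2 or 2.0 mM, SAM-14CH3 (0.05 μCi, 1.0 mM final) and 3,4-dihydroxybenzoate (2.0 mM final) in buffer. Incubation was at 37 °C. Activity was measured radiochemically by extracting the radiolabeled methylated product.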

[4] = target: T1, Phenylethanolamine N-methyltransferase (Bos taurus); assay: Inhibition of bovine adrenal medulla PNMT at 2 mM by radiochemical technique; outline: as §2
[5] = target: T3, Acetylserotonin O-methyltransferase (Bos taurus) (UniProt P10950); assay: Inhibition of bovine pineal gland HIOMT at 0.2 mM by radiochemical technique
T3 sequence (whole entry): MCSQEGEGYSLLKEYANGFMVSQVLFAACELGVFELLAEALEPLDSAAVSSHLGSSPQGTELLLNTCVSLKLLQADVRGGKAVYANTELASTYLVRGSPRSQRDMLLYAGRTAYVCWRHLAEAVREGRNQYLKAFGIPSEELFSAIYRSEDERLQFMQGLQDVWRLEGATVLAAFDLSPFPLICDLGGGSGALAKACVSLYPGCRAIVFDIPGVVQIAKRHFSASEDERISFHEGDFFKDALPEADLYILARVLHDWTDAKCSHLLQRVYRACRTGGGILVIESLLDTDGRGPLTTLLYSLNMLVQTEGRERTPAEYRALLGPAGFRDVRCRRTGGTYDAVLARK
Outline: (§4)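 Bovine pineal gland HIOMT, purified by a published method, was tested with inhibitor at 0.2 or 2.0 mM, SAM-14CH3 (0.05 μCi, 1.0 mM final) and N-acetylserotonin (1.0 mM final) in buffer. Incubation was at 37 °C. Product formation was read radiochemically after extraction of the labeled product.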

[6] = target: Histamine N-methyltransferase (Cavia porcellus) (UniProt Q9EST2); assay: Inhibition of guinea pig HMT at 0.2 mM by radiochemical technique
Outline: (§5)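 HMT from guinea pig brain, purified by a published method, was tested with inhibitor at 0.2 or 2.0 mM, SAM-14CH3 (0.05 μCi, 1.0 mM final) and histamine (1.0 mM final) in buffer. Incubation was at 37 °C. Activity was measured radiochemically by extracting the radiolabeled product.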

[7] = target: T3, Acetylserotonin O-methyltransferase (Bos taurus); assay: Inhibition of bovine pineal gland HIOMT at 2 mM by radiochemical technique; outline: as §4
[8] = target: Histamine N-methyltransferase (Cavia porcellus) (UniProt Q9EST2); assay: Inhibition of guinea pig HMT at 2 mM by radiochemical technique; outline: as §5
[9] = Retardation factor, Rf of the compound on silica gel GF containing 5% Na2HPO4 by chromatography; assay type: physicochemical; outline: as §1
[10] = target: T2, Catechol O-methyltransferase (Rattus norvegicus); assay: Inhibition of Sprague-Dawley rat liver COMT at 2 mM by radiochemical technique; outline: as §3
[11] = target: T3, Acetylserotonin O-methyltransferase (Bos taurus); assay: Inhibition of bovine pineal gland HIOMT at 1 mM by radiochemical technique
[12] = target: T1, Phenylethanolamine N-methyltransferase (Bos taurus); assay: Inhibition of bovine adrenal medulla PNMT at 1 mM by radiochemical technique
[13] = target: T1, Phenylethanolamine N-methyltransferase (Bos taurus); assay: Inhibition of bovine adrenal medulla PNMT at 0.4 mM by radiochemical technique
[14] = target: Histamine N-methyltransferase (Cavia porcellus) (UniProt Q9EST2); assay: Inhibition of guinea pig HMT at 1 mM by radiochemical technique
[15] = target: Histamine N-methyltransferase (Cavia porcellus) (UniProt Q9EST2); assay: Inhibition of guinea pig HMT at 0.4 mM by radiochemical technique
[16] = target: T2, Catechol O-methyltransferase (Rattus norvegicus); assay: Inhibition of Sprague-Dawley rat liver COMT at 0.4 mM by radiochemical technique
[17] = target: T2, Catechol O-methyltransferase (Rattus norvegicus); assay: Inhibition of Sprague-Dawley rat liver COMT at 1 mM by radiochemical technique
[18] = target: T3, Acetylserotonin O-methyltransferase (Bos taurus); assay: Inhibition of bovine pineal gland HIOMT at 0.4 mM by radiochemical technique

Histamine N-methyltransferase (Cavia porcellus), sequence (Q9EST2 whole entry): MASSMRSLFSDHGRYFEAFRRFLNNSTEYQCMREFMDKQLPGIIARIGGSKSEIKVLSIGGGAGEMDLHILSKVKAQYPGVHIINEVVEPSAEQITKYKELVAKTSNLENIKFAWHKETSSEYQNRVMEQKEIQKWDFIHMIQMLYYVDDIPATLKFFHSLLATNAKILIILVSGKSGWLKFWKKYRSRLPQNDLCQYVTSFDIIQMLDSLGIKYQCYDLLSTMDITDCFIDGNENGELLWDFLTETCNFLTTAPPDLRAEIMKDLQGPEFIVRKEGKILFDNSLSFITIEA

SMILES | Rf [1] | inhibition [2] [%] | inhibition [3] [%] | inhibition [4] [%] | inhibition [5] [%] | inhibition [6] [%] | inhibition [7] [%] | inhibition [8] [%] | Rf [9] | inhibition [10] [%] | inhibition [11] [%] | inhibition [12] [%] | inhibition [13] [%] | inhibition [14] [%] | inhibition [15] [%] | inhibition [16] [%] | inhibition [17] [%] | inhibition [18] [%]
Nc1ncnc2c1nnn2[C@@H](CO)O[C@@H](CO)CSCC[C@@H](N)C(=O)O | 0.58 | 0 | 0 | 10 | 12 | 0 | 31 | 0 | 0.69 | 17 | – | – | – | – | – | – | – | –
Nc1ncnc2c1ncn2[C@@H](CO)O[C@@H](CO)CSCC[C@H](N)C(=O)O | 0.72 | 0 | 2 | 0 | 0 | 0 | 6 | 0 | 0.65 | 25 | – | – | – | – | – | – | – | –
C[S+](CC[C@H](N)C(=O)[O-])C[C@H]1O[C@@H](n2cnc3c(N)ncnc32)[C@H](O)[C@@H]1O (some centres undefined) [ADEMETIONINE] | 0.2 | – | – | – | – | – | – | – | 0.34 | – | – | – | – | – | – | – | – | –
Nc1ncnc2c1ncn2[C@@H](CO)O[C@@H](CO)CSCC[C@@H](N)C(=O)O | 0.72 | 8 | 0 | 16 | 9 | 0 | 26 | 19 | 0.65 | 26 | – | – | – | – | – | – | – | –
Nc1ncnc2c1ncn2[C@@H](CO)O[C@@H](CO)C[S+]([O-])CC[C@@H](N)C(=O)O (some centres undefined) | 0.74 | 9 | 5 | 17 | 7 | 0 | 16 | 0 | 0.6 | 22 | – | – | – | – | – | – | – | –
Nc1ncnc2c1ncn2[C@@H](CO)O[C@@H](CO)CSC[C@@H](N)C(=O)O | 0.75 | 10 | 0 | 15 | 0 | 0 | 0 | 3 | 0.63 | 12 | – | – | – | – | – | – | – | –
C[S+](CC[C@@H](N)C(=O)O)C[C@H](CO)O[C@H](CO)n1cnc2c(N)ncnc21 (some centres undefined) | 0.11 | 1 | 7 | 21 | 0 | 0 | 8 | 0 | 0.46 | 14 | – | – | – | – | – | – | – | –
Nc1nnnc2c1ncn2[C@@H](CO)O[C@@H](CO)CSCC[C@@H](N)C(=O)O | 0.66 | 0 | 4 | 15 | 18 | 0 | 25 | 0 | 0.69 | 5 | – | – | – | – | – | – | – | –

Continued, values first:

Rf [1] | inhibition [2] [%] | inhibition [3] [%] | inhibition [4] [%] | inhibition [5] [%] | inhibition [6] [%] | inhibition [7] [%] | inhibition [8] [%] | Rf [9] | inhibition [10] [%] | inhibition [11] [%] | inhibition [12] [%] | inhibition [13] [%] | inhibition [14] [%] | inhibition [15] [%] | inhibition [16] [%] | inhibition [17] [%] | inhibition [18] [%] | SMILES
0.72 | – | – | – | 49 | – | 89 | – | 0.71 | – | – | – | – | – | – | – | – | – | Nc1ncnc2c1nnn2[C@@H]1O[C@H](CSCCC(N)C(=O)O)[C@@H](O)[C@H]1O (single isomer, unassigned)
– | 14 | 5 | 32 | 1 | 73 | 6 | 99 | – | 22 | – | – | – | – | – | – | – | – | Nc1ncnc2c1ncn2[C@@H]1O[C@H](CSCCC(N)C(=O)O)[C@@H](O)[C@H]1O (single isomer, unassigned)
0.79 | 11 | 0 | 27 | 12 | 14 | 33 | 43 | 0.74 | 5 | – | – | – | – | – | – | – | – | Nc1ncnc2c1ncn2[C@@H]1O[C@H](CSCC(N)C(=O)O)[C@@H](O)[C@H]1O (single isomer, unassigned)
0.79 | – | – | – | – | – | – | – | 0.7 | – | 39 | 58 | 38 | 8 | 0 | 3 | 6 | 23 | Nc1nnnc2c1ncn2[C@@H]1O[C@H](CSCCC(N)C(=O)O)[C@@H](O)[C@H]1O (single isomer, unassigned)
0.74 | 10 | 14 | 22 | 0 | 0 | 0 | 9 | 0.72 | 42 | – | – | – | – | – | – | – | – | Nc1ncnc2c1ncn2[C@@H]1O[C@H](C[S+]([O-])CC[C@@H](N)C(=O)O)[C@@H](O)[C@H]1O (some centres undefined)
0.73 | 49 | 39 | 92 | 71 | 40 | 94 | 89 | 0.73 | 87 | – | – | – | – | – | – | – | – | Nc1ncnc2c1ncn2[C@@H]1O[C@H](CSCC[C@H](N)C(=O)O)[C@@H](O)[C@H]1O [S-ADENOSYLHOMOCYSTEINE]
